Results reported in ChEMBL document CHEMBL1152834, “Synthesis and potential anticonvulsant activity of new N-3-substituted 5,5-cyclopropanespirohydantoins” (2009).

Legend:
Type in all cases: functional
[1] = system: Mus musculus; test: Anticonvulsant activity in mouse assessed as inhibition of maximal electroshock-induced seizures at 30 mg/kg, po
Outline: (§1)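 Male Kunming mice (20 ± 2.0 g), 10 per group, given test agent orally as a suspension in 0.5% carboxymethyl cellulose–0.9% saline. After 1 h, a 25 mA shock was delivered through ear electrodes for 0.25 s. Protection was scored as abolition of the hind limb tonic extensor component. Results are given as animals protected/animals tested.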

[2] = system: Mus musculus; test: Anticonvulsant activity in mouse assessed as inhibition of maximal electroshock-induced seizures at 15 mg/kg, po; outline: as §1
[3] = system: Mus musculus; test: Anticonvulsant activity in mouse assessed as inhibition of maximal electroshock-induced seizures at 7.5 mg/kg, po; outline: as §1
[4] = system: Mus musculus; test: Anticonvulsant activity in mouse assessed as inhibition of subcutaneous pentylenetetrazole-induced seizures at 80 mg/kg, po
Outline: (§2)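 Male Kunming mice (20 ± 2.0 g) received oral test agent suspended in 0.5% carboxymethyl cellulose–0.9% saline. Pentylenetetrazole 70 mg/kg in 0.9% saline was then injected subcutaneously in the scruff of the neck. Protection meant no threshold seizure, i.e. no single clonic spasm episode lasting at least 5 s.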

[5] = system: Mus musculus; test: Anticonvulsant activity in mouse assessed as inhibition of subcutaneous pentylenetetrazole-induced seizures at 40 mg/kg, po; outline: as §2
[6] = system: Mus musculus; test: Anticonvulsant activity in mouse assessed as inhibition of subcutaneous pentylenetetrazole-induced seizures at 20 mg/kg, po; outline: as §2

Row | SMILES | inhibition in vivo at 30 mg/kg [1] [%] | inhibition in vivo at 15 mg/kg [2] [%] | inhibition in vivo at 7.5 mg/kg [3] [%] | inhibition in vivo at 80 mg/kg [4] [%] | inhibition in vivo at 40 mg/kg [5] [%] | inhibition in vivo at 20 mg/kg [6] [%]
1 | CCCCN1C(=O)NC2(CC2(C)C)C1=O (stereo not drawn) | 90 | 50 | 20 | 60 | 40 | 30
2 | CC1(C)CC12NC(=O)NC2=O (stereo not drawn) | 50 |  |  |  |  | 
3 | O=C1N=C(O)NC1(c1ccccc1)c1ccccc1 [PHENYTOIN SODIUM] | 90 | 50 | 20 |  |  | 
4 | Cc1ccc(N2C(=O)NC3(CC3(C)C)C2=O)cc1 (stereo not drawn) | 50 |  |  |  |  | 
5 | CCC(CO)N1C(=O)NC2(CC2(C)C)C1=O (stereo not drawn) | 90 | 50 | 30 | 70 | 40 | 20
6 | CC1(C)CC12NC(=O)N(c1cc(Cl)cc(Cl)c1)C2=O (stereo not drawn) | 50 |  |  |  |  | 
7 | CC1(C)CC12NC(=O)N(Cc1ccccc1)C2=O (stereo not drawn) | 70 |  |  |  |  | 
8 | CC1(C)CC12NC(=O)N(c1ccc([N+](=O)[O-])cc1)C2=O (stereo not drawn) | 60 |  |  |  |  | 
9 | CN1C(=O)NC2(CC2(C)C)C1=O (stereo not drawn) | 90 | 50 | 40 | 60 | 30 | 20
10 | CC(C)N1C(=O)NC2(CC2(C)C)C1=O (stereo not drawn) | 70 |  |  |  |  | 
11 | CCCC(CCC)C(=O)O [VALPROATE SODIUM] |  |  |  | 80 | 50 | 30
12 | CC1(C)CC12NC(=O)N(c1ccccc1)C2=O (stereo not drawn) | 80 | 40 | 20 | 60 | 40 | 20
13 | COc1ccc(N2C(=O)NC3(CC3(C)C)C2=O)cc1 (stereo not drawn) | 60 |  |  |  |  | 
14 | CC1(C)CC12NC(=O)N(c1ccc(F)cc1)C2=O (stereo not drawn) | 80 | 50 | 30 | 70 | 50 | 30
